This is an account of results in publication PMC6828636 (European Journal of Drug Metabolism and Pharmacokinetics, 2019).

Where two headings read alike, the source gives them in different places.

For one data set, the target named is CYP3A4 (Homo sapiens, UniProt P08684). Kind of data set: CYP3A4 inhibition in human liver microsomes. The data set is classed as in vitro ADME. The settings on record: human liver microsomes. The essentials:
(§1)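 Pooled human liver microsomes were incubated with standard CYP-selective substrates, with and without test compound at 0.03–100 μM. Standard selective inhibitors for each isoform ran in parallel as positive controls. Read-out was IC50. For CYP3A4 only, time-dependent inhibition was also tested after 30 min preincubation, using midazolam and testosterone as substrates.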
In general terms: Liver microsomes are vesicles of endoplasmic reticulum, rich in cytochrome P450 enzymes.

In a further data set the target is CYP2C19 (Homo sapiens, UniProt P33261). Kind of data set: CYP2C19 inhibition in human liver microsomes. The data set is classed as in vitro ADME. The settings on record: read-out: IC50, CYP2C19; human liver microsomes; substrate S-mephenytoin. The essentials:
as §1

Another data set has as its target T1, CYP1A2 (Homo sapiens, UniProt P05177).
T1 sequence (P05177 1-516): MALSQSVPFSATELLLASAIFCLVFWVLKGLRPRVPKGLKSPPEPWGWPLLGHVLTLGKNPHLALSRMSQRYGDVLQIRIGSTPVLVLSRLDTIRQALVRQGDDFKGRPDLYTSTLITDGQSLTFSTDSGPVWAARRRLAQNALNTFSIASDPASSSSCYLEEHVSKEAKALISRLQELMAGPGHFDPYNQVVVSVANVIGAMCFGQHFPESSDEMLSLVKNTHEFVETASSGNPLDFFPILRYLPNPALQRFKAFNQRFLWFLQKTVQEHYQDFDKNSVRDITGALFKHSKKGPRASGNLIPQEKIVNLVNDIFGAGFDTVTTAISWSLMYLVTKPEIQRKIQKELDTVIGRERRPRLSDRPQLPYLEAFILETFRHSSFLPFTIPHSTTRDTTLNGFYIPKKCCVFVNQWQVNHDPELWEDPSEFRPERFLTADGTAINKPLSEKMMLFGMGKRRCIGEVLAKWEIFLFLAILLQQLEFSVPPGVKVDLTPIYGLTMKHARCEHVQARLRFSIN
Kind of data set: biochemical. The data set is classed as in vitro ADME. The settings on record: read-out: IC50, CYP1A2; human liver microsomes; substrate phenacetin.

For the next data set, the target named is CYP2E1 (Homo sapiens, UniProt P05181). Description: CYP2E1 inhibition in human liver microsomes. The data set is classed as in vitro ADME. To be noted: read-out: IC50, CYP2E1; human liver microsomes; substrate chlorzoxazone. The essentials:
as §1

The nature of data set [1]: Clinical plasma and intestinal concentrations of darolutamide. More on the design: species or system human.
Another data set concerns the target CYP2D6 (Homo sapiens, UniProt P10635). Description: CYP2D6 inhibition in human liver microsomes. The data set is classed as in vitro ADME. To be noted: read-out: IC50, CYP2D6; human liver microsomes; substrate dextromethorphan. The gist of the method: as §1
The next data set deals with T2, CYP2B6 (Homo sapiens, UniProt P20813).
T2 sequence (P20813 1-491): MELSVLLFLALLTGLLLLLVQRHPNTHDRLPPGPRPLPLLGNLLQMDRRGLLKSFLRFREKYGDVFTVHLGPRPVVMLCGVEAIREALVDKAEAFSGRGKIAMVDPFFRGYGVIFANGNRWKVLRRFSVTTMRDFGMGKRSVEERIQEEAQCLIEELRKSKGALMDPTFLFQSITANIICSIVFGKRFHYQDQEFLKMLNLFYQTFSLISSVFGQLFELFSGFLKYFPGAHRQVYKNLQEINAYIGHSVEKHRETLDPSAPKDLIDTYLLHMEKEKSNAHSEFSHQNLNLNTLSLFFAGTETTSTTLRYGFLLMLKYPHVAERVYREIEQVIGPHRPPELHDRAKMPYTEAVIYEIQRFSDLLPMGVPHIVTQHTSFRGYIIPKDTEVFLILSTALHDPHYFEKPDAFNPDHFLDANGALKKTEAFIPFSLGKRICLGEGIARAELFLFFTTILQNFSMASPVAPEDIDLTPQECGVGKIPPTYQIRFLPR
Kind of data set: biochemical. The settings on record: read-out: IC50, CYP2B6; human liver microsomes; substrate bupropion. The data set is classed as in vitro ADME.

The target of a further data set is CYP2C9 (Homo sapiens, UniProt P11712). Kind of data set: CYP2C9 inhibition in human liver microsomes. The settings on record: read-out: IC50, CYP2C9; human liver microsomes; substrate diclofenac. The data set is classed as in vitro ADME. The gist of the method: as §1
Chain of CYP2C9 (P11712 whole entry): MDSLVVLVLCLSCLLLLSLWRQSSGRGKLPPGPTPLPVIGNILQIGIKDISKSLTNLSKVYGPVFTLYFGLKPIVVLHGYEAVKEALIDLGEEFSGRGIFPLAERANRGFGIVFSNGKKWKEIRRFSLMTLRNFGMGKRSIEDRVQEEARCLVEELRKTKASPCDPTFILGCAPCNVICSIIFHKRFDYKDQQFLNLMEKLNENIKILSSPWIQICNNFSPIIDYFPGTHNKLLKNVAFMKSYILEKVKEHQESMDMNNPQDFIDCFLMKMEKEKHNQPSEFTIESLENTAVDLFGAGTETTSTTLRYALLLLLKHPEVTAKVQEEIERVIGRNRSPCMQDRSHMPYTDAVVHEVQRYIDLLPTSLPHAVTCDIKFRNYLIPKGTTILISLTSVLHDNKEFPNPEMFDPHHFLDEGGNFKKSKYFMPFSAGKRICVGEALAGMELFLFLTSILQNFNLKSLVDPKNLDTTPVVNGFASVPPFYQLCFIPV
For another data set, the target named is T3, CYP2C8 (Homo sapiens, UniProt P10632).
T3 sequence (P10632 1-490): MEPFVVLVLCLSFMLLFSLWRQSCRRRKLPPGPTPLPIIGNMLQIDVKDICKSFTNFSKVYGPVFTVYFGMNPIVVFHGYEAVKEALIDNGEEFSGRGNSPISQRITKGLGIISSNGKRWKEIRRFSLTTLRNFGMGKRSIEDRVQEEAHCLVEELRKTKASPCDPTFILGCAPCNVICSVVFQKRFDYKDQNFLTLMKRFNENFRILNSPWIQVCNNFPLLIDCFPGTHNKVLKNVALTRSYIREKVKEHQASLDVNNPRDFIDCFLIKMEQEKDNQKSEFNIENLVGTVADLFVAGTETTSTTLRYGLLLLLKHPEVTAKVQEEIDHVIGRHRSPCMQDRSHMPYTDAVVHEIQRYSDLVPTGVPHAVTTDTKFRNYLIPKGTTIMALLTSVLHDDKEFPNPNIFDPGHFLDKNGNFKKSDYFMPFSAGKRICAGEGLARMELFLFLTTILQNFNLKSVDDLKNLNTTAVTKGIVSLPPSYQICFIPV
Description: CYP2C8 inhibition in human liver microsomes. The data set is classed as in vitro ADME. The settings on record: read-out: IC50, CYP2C8; human liver microsomes; substrate amodiaquine. The gist of the method: as §1

In another data set the target is UGT1A9 (Homo sapiens, UniProt O60656). Kind of data set: UGT1A9 inhibition in human liver microsomes. The data set is classed as in vitro ADME. The essentials:
(§2)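 Glucuronidation of UGT-selective substrates was measured in human liver microsomes with and without test compound, using a rank-order approach. Standard inhibitors for each isoform were incubated in parallel as positive controls.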

The next data set deals with T4, CYP2A6 (Homo sapiens, UniProt P11509).
T4 sequence (P11509 1-494): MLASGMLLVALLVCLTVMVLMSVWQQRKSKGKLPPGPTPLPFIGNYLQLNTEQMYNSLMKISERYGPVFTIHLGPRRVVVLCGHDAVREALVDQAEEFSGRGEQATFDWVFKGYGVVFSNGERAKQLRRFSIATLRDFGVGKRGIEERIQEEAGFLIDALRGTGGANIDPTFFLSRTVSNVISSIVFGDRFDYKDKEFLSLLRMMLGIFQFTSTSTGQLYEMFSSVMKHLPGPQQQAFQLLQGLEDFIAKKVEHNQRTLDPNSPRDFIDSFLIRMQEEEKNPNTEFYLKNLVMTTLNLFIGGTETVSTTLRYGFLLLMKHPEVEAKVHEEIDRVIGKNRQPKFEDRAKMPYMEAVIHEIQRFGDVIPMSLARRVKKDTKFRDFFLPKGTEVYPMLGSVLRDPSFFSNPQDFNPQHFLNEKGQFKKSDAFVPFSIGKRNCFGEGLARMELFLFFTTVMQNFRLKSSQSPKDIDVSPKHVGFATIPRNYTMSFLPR
Description: CYP2A6 inhibition in human liver microsomes. The data set is classed as in vitro ADME. The settings on record: read-out: IC50, CYP2A6; human liver microsomes; substrate coumarin. The essentials: as §1

The target of the next data set is T5, UGT1A1 (Homo sapiens, UniProt P22309).
T5 sequence (P22309 26-533): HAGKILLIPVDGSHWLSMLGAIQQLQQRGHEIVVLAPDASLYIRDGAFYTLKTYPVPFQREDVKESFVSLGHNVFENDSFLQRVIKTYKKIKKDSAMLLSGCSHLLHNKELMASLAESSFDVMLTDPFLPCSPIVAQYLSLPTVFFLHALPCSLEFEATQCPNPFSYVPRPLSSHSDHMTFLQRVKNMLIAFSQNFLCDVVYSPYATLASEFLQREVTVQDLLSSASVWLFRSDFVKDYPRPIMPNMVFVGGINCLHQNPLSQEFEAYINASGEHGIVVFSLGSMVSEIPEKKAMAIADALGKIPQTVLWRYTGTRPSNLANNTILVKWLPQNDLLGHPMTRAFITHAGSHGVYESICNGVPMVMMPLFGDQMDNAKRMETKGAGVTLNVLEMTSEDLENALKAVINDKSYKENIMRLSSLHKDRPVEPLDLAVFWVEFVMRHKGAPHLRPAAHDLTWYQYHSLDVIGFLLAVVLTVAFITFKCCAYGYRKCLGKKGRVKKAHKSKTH
Description: UGT1A1 inhibition in human liver microsomes. The data set is classed as in vitro ADME. To be noted: read-out: IC50, UGT1A1, substrate estradiol. The gist of the method: as §2

The format of data set [2] is in vivo, human. To be noted: healthy male volunteers.
The conditions of data set [3]: cited from earlier work.
Data set [4] is described as follows: Phase I study: darolutamide effect on rosuvastatin pharmacokinetics. The data set is classed as in vivo, human.
Setting [5] is: read-out: IC50, CYP3A4 (with pre-incubation), substrate midazolam, 30 min pre-incubation.
Where [6] appears, read: read-out: IC50, CYP3A4 (with pre-incubation), substrate testosterone, 30 min pre-incubation.
The mark [7] stands for this setting: read-out: IC50, CYP3A4, substrate midazolam.
Setting [8] is: read-out: IC50, CYP3A4, substrate testosterone.
Setting [9] is: midazolam 1 mg and dabigatran etexilate 75 mg cocktail, darolutamide 600 mg.

Chain of CYP3A4 (P08684 whole entry, canonical isoform): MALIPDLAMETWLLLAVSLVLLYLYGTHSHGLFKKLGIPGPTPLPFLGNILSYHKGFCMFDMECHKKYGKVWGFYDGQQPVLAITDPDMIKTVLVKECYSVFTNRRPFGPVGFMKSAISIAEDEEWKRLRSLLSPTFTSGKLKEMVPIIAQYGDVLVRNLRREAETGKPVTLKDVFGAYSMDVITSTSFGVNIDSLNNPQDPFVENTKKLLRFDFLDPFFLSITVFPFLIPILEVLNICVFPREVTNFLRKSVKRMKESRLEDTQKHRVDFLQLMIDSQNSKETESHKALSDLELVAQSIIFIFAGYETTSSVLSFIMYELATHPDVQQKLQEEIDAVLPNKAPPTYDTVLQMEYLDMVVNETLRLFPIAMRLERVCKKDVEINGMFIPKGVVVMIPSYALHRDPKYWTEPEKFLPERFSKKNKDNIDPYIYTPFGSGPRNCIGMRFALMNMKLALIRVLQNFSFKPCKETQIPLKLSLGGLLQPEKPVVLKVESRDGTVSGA
Chain of CYP2C19 (P33261 whole entry): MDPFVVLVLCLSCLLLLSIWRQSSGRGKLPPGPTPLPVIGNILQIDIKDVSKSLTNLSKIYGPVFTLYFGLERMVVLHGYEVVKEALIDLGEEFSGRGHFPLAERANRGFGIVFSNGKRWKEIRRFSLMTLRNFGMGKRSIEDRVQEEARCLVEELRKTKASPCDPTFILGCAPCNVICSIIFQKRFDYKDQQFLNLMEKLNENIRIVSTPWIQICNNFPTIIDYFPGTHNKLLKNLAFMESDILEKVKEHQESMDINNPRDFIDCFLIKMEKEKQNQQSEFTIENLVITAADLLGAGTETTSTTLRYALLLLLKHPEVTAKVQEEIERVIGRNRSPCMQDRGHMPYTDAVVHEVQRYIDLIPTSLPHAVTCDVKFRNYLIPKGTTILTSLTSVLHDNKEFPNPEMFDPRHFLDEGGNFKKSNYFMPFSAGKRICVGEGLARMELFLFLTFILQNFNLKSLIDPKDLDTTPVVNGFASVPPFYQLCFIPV
Chain of CYP2E1 (P05181 whole entry): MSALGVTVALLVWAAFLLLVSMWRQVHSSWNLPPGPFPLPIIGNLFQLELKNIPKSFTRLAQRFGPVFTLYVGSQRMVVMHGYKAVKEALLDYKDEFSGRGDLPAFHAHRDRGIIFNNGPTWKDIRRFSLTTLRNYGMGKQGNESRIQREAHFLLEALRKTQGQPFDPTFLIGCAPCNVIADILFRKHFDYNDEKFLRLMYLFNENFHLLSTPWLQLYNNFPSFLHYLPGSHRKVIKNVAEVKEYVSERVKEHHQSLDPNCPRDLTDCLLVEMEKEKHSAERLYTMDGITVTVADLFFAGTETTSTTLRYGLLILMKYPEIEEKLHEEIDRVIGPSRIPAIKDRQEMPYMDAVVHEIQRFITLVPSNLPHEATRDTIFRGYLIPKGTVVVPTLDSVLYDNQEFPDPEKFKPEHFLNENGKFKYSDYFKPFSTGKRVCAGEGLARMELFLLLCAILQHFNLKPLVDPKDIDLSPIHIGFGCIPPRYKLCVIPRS
Chain of UGT1A9 (O60656 26-530): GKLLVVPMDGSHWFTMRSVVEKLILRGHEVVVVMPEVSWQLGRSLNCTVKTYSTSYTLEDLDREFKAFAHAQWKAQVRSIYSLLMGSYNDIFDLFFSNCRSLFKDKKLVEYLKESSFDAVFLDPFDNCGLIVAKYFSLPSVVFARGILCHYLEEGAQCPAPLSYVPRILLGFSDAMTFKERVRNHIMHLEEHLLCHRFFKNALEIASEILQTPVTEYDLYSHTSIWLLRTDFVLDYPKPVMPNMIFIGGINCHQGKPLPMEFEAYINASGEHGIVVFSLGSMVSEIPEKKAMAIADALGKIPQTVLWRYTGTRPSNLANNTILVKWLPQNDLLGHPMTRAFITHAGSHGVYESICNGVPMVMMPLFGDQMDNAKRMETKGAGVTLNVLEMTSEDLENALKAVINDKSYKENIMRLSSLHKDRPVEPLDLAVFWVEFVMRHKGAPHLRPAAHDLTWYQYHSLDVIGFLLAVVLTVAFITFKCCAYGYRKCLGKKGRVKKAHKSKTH
Chain of CYP2D6 (P10635 whole entry): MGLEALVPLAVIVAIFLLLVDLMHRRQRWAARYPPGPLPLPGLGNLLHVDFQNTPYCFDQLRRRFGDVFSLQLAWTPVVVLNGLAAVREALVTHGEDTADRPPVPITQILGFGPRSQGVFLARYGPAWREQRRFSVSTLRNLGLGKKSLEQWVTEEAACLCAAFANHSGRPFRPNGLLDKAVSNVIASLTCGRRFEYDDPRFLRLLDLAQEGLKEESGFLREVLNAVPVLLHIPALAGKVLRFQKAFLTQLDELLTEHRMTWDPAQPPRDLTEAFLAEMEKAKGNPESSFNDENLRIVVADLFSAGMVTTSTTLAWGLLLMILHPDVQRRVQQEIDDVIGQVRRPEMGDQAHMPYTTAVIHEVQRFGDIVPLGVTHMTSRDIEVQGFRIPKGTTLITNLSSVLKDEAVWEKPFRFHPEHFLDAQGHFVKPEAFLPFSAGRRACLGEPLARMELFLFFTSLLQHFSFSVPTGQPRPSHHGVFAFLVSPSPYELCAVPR

By IC50 is commonly meant the midpoint of a concentration-inhibition curve. By Ki is commonly meant the dissociation constant of the complex between target and ligand, obtained from inhibition or displacement. Regarding `C[C@@H](Cn1ccc(-c2ccc(C#N)c(Cl)c2)n1)NC(=O)c1cc([C@@H](C)O)[nH]n1` [(S,R)-darolutamide], the IC50 is over 50 µM at CYP3A4 (setting [5]); over 50 µM at CYP3A4 (setting [6]); over 50 µM on CYP3A4 (setting [7]); over 50 µM on CYP3A4 (setting [8]); 46.7 µM at CYP2C19; over 50 µM at CYP1A2. In addition, the IC50 on CYP2E1 is over 50 µM; on CYP2D6, over 50 µM; on CYP2B6 it was over 50 µM; on CYP2C9 it was 22.6 µM; on CYP2C8, 36.2 µM; at UGT1A9 (read-out: IC50, UGT1A9, substrate propofol), 12.5 µM. In addition, the IC50 was over 50 µM at CYP2A6 and 26.5 µM at UGT1A1. Further, in [1], the “plasma concentration of unbound drug” value was under 600 nM. Further, at UGT1A9 (read-out: Ki, UGT1A9), the inhibitory constant (Ki) was 6.32 µM.
Take `C[C@H](O)c1cc(C(=O)N[C@@H](C)Cn2ccc(-c3ccc(C#N)c(Cl)c3)n2)n[nH]1` [(S,S)-darolutamide]: the IC50 at CYP3A4 (setting [5]), on CYP3A4 (setting [6]), at CYP3A4 (setting [7]), on CYP3A4 (setting [8]), at CYP2C19 and on CYP1A2 was over 50 µM each time. Also, the half-inhibitory concentration (IC50) at CYP2E1 was over 50 µM; at CYP2D6, 40.2 µM; at CYP2B6, over 50 µM; at CYP2C9, over 50 µM; on CYP2C8, 46.3 µM; on CYP2A6, over 50 µM. Also, the IC50 at UGT1A1 turned out to be 31.7 µM. Besides, in data set [1], the “plasma concentration of unbound drug” value was under 600 nM.
Regarding `Cc1ncc2n1-c1ccc(Cl)cc1C(c1ccccc1F)=NC2` [midazolam], in data set [2], the “tmax in the presence and absence of darolutamide” value was “comparable”; the “t½ in the presence and absence of darolutamide” value was “comparable”. In addition, the “reduction in Cmax with co-administered darolutamide versus alone” value in data set [2] (setting [9]) is recorded as about 32%.
For the compound `[H]/N=C(/N)c1ccc(NCc2nc3cc(C(=O)N(CCC(=O)O)c4ccccn4)ccc3n2C)cc1` [non-conjugated dabigatran, dabigatran], in data set [2], the “tmax in the presence and absence of darolutamide” value is recorded as “comparable”; the “t½ in the presence and absence of darolutamide” value is “comparable”. In data set [2] (setting [9]), the “reduction in AUC with co-administered darolutamide versus alone” value is on record as 9% and the “reduction in Cmax with co-administered darolutamide versus alone” value is on record as 16%.
As to `CC(C)c1nc(N(C)S(C)(=O)=O)nc(-c2ccc(F)cc2)c1/C=C/[C@@H](O)C[C@@H](O)CC(=O)O` [rosuvastatin], the “fraction absorbed (fa)” value in [3] is 0.5. For the same compound, in data set [3] (single dose of 5 mg rosuvastatin, healthy subjects, fasted condition), the “AUC(0–24)” value is 19.2 ng·h/mL. In addition, the “effect of darolutamide comedication on t½” value in data set [4] (healthy subjects) was “did not affect”. In addition, the “increase in rosuvastatin exposure with darolutamide” value in [4] (healthy subjects, rosuvastatin 5 mg, darolutamide 600 mg twice daily) was “approximately fivefold”. Besides, the “observed exposure as % of the reported fasted AUC(0–24)” value in data set [4] (human, in vivo) amounted to 34%. Besides, the “incidence of treatment-emergent AEs, alone versus with concomitant darolutamide” value in [4] (single doses of rosuvastatin 5 mg) was “similar”.
